According to ChEMBL document CHEMBL4043099, “Synthesis and biological activity of cyclolinopeptide A analogues modified with γ4-bis(homo-phenylalanine)” (Bioorg Med Chem, 2017):
Calls of active or inactive are those of the source. The calls are words filed in the database; no cut-off is given here. Where a SMILES comes first, the peptide text is derived from it.

Assays:
PBMC [1] = experiment: Immunosuppressive activity in human PBMC assessed as inhibition of PHA-induced proliferation after 4 days by MTT assay; type: functional, cell-based
Summary of the method: (§1)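 PBMC (2×10^5 cells/well) in supplemented RPMI-1640, stimulated with 5 µg/mL PHA, with peptide at 1, 10 or 100 µg/mL. DMSO dilutions as control; no-PHA wells as baseline. Proliferation read by MTT after 4 days of incubation. Data given as mean OD of quadruplicate wells ± SE.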

PBMC [2] = experiment: Anti-inflammatory activity in human PBMC assessed as inhibition of LPS-induced TNFalpha production at 10 ug/ml after overnight incubation by immunoassay; type: functional
Summary of the method: (§2)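 Diluted venous blood from a single donor (10× in RPMI-1640), 1 mL cultures, stimulated with 1 µg/mL LPS from E. coli O:111:B4. Peptides added at 1 and 10 µg/mL from DMSO stock (5 mg/200 µL) diluted in RPMI-1640. DMSO dilutions served as 100% controls. Overnight incubation, then supernatants frozen at -20 C and TNF-α measured by ELISA.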

PBMC [3] = experiment: Anti-inflammatory activity in human PBMC assessed as inhibition of LPS-induced TNFalpha production at 1 to 10 ug/ml after overnight incubation by immunoassay; type: functional, cell-based; summary of the method: as §2
PBMC [4] = experiment: Immunosuppressive activity in human PBMC assessed as inhibition of PHA-induced cell proliferation at 10 ug/ml after 4 days by MTT assay; type: functional, cell-based; summary of the method: as §1
HT-29 = experiment: Cytotoxicity against human HT-29 cells at 12 ug/ml; type: functional, cell-based
A-431 = experiment: Cytotoxicity against human A431 cells at 6 ug/ml; type: functional, cell-based
PBMC [5] = experiment: Immunosuppressive activity in human PBMC assessed as inhibition of PHA-induced cell proliferation at 1 to 100 ug/ml after 4 days by MTT assay; type: functional, cell-based; summary of the method: as §1
PBMC [6] = experiment: Cytotoxicity against human PBMC assessed as reduction in cell viability at 1 to 100 ug/ml after 24 hrs by MTT assay; type: cell-based
Summary of the method: (§3)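 Single-donor PBMC isolated on LSM, resuspended in RPMI-1640 with 10% FCS, L-glutamine, pyruvate, 2-mercaptoethanol and antibiotics. Cells plated at 3×10^5 per well and cultured 24 h with peptide at 1, 10 or 100 µg/mL. Survival read by MTT and expressed as % viable cells versus matched DMSO controls.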

PBMC [7] = experiment: Cytotoxicity against human PBMC assessed as reduction in cell viability at 100 ug/ml after 24 hrs by MTT assay; type: cell-based; summary of the method: as §3

Compound: CC[C@H](C)[C@@H]1NC(=O)[C@H](CC(C)C)NC(=O)CC[C@H](Cc2ccccc2)NC(=O)CC[C@H](Cc2ccccc2)NC(=O)[C@@H]2CCCN2C(=O)[C@@H]2CCCN2C(=O)[C@H](C(C)C)NC(=O)[C@H](CC(C)C)NC(=O)[C@H]([C@@H](C)CC)NC1=O
- Activity (PBMC [1]): Dose-dependent effect
- inhibition (PBMC [2]): Active
- inhibition (PBMC [3]): Active
- Activity (PBMC [4]): Active

Compound: CC[C@H](C)[C@@H]1NC(=O)[C@H](CC(C)C)NC(=O)CC[C@H](Cc2ccccc2)NC(=O)CC[C@@H](Cc2ccccc2)NC(=O)[C@@H]2CCCN2C(=O)[C@@H]2CCCN2C(=O)[C@H](C(C)C)NC(=O)[C@H](CC(C)C)NC(=O)[C@H]([C@@H](C)CC)NC1=O
- Activity (PBMC [1]): Dose-dependent effect
- inhibition (PBMC [2]): Active
- Activity (PBMC [4]): Active

Compound: CC[C@H](C)[C@@H]1NC(=O)[C@H](CC(C)C)NC(=O)[C@H](Cc2ccccc2)NC(=O)[C@H](Cc2ccccc2)NC(=O)[C@@H]2CCCN2C(=O)[C@@H]2CCCN2C(=O)[C@H](C(C)C)NC(=O)[C@H](CC(C)C)NC(=O)[C@H]([C@@H](C)CC)NC1=O (cyclo(FFLIILVPP))
- Activity (HT-29): inactive
- Activity (A-431): inactive

Compound: CC[C@H](C)[C@H](N)C(=O)N[C@H](C(=O)N[C@@H](CC(C)C)C(=O)N[C@H](C(=O)N1CCC[C@H]1C(=O)N1CCC[C@H]1C(=O)N[C@@H](CCC(=O)N[C@H](CCC(=O)N[C@@H](CC(C)C)C(=O)O)Cc1ccccc1)Cc1ccccc1)C(C)C)[C@@H](C)CC
- Activity (PBMC [5]): inactive
- Activity (PBMC [6]): Non-Toxic
- inhibition at 10 µg/mL (PBMC [2]): 45%

Compound: CC[C@H](C)[C@H](N)C(=O)N[C@H](C(=O)N[C@@H](CC(C)C)C(=O)N[C@H](C(=O)N1CCC[C@H]1C(=O)N1CCC[C@H]1C(=O)N[C@@H](Cc1ccccc1)C(=O)N[C@H](CCC(=O)N[C@@H](CC(C)C)C(=O)O)Cc1ccccc1)C(C)C)[C@@H](C)CC
- Activity (PBMC [5]): inactive
- Activity (PBMC [6]): Non-Toxic
- inhibition at 10 µg/mL (PBMC [2]): 45%

Compound: CC[C@H](C)[C@H](N)C(=O)N[C@H](C(=O)N[C@@H](CC(C)C)C(=O)N[C@H](C(=O)N1CCC[C@H]1C(=O)N1CCC[C@H]1C(=O)N[C@@H](Cc1ccccc1)C(=O)N[C@@H](CCC(=O)N[C@@H](CC(C)C)C(=O)O)Cc1ccccc1)C(C)C)[C@@H](C)CC
- Activity (PBMC [5]): inactive
- Activity (PBMC [6]): Non-Toxic
- inhibition at 10 µg/mL (PBMC [2]): 45%

Compound: CC[C@H](C)[C@H](N)C(=O)N[C@H](C(=O)N[C@@H](CC(C)C)C(=O)N[C@H](C(=O)N1CCC[C@H]1C(=O)N1CCC[C@H]1C(=O)N[C@H](CCC(=O)N[C@@H](Cc1ccccc1)C(=O)N[C@@H](CC(C)C)C(=O)O)Cc1ccccc1)C(C)C)[C@@H](C)CC
- Activity (PBMC [5]): inactive
- Activity (PBMC [6]): Non-Toxic
- inhibition at 10 µg/mL (PBMC [2]): 45%

Compound: CC[C@H](C)[C@H](N)C(=O)N[C@H](C(=O)N[C@@H](CC(C)C)C(=O)N[C@H](C(=O)N1CCC[C@H]1C(=O)N1CCC[C@H]1C(=O)N[C@H](CCC(=O)N[C@@H](CCC(=O)N[C@@H](CC(C)C)C(=O)O)Cc1ccccc1)Cc1ccccc1)C(C)C)[C@@H](C)CC
- Activity (PBMC [5]): inactive
- Activity (PBMC [6]): Non-Toxic
- inhibition at 10 µg/mL (PBMC [2]): 45%

Compound: CC[C@H](C)[C@H](N)C(=O)N[C@H](C(=O)N[C@@H](CC(C)C)C(=O)N[C@H](C(=O)N1CCC[C@H]1C(=O)N1CCC[C@H]1C(=O)N[C@H](CCC(=O)N[C@H](CCC(=O)N[C@@H](CC(C)C)C(=O)O)Cc1ccccc1)Cc1ccccc1)C(C)C)[C@@H](C)CC
- Activity (PBMC [5]): inactive
- Activity (PBMC [6]): Non-Toxic
- inhibition at 10 µg/mL (PBMC [2]): 45%

Compound: CC[C@H](C)[C@H](N)C(=O)N[C@H](C(=O)N[C@@H](CC(C)C)C(=O)N[C@H](C(=O)N1CCC[C@H]1C(=O)N1CCC[C@H]1C(=O)N[C@@H](CCC(=O)N[C@@H](CCC(=O)N[C@@H](CC(C)C)C(=O)O)Cc1ccccc1)Cc1ccccc1)C(C)C)[C@@H](C)CC
- Activity (PBMC [5]): inactive
- Activity (PBMC [6]): Non-Toxic
- inhibition at 10 µg/mL (PBMC [2]): 45%

Compound: CC[C@H](C)[C@@H]1NC(=O)[C@H](CC(C)C)NC(=O)[C@H](Cc2ccccc2)NC(=O)CC[C@@H](Cc2ccccc2)NC(=O)[C@@H]2CCCN2C(=O)[C@@H]2CCCN2C(=O)[C@H](C(C)C)NC(=O)[C@H](CC(C)C)NC(=O)[C@H]([C@@H](C)CC)NC1=O
- Activity (PBMC [7]): Toxic
- Activity (PBMC [1]): Dose-dependent effect
- inhibition (PBMC [2]): Active
- Activity (PBMC [4]): Active

Compound: CC[C@H](C)[C@@H]1NC(=O)[C@H](CC(C)C)NC(=O)CC[C@@H](Cc2ccccc2)NC(=O)CC[C@H](Cc2ccccc2)NC(=O)[C@@H]2CCCN2C(=O)[C@@H]2CCCN2C(=O)[C@H](C(C)C)NC(=O)[C@H](CC(C)C)NC(=O)[C@H]([C@@H](C)CC)NC1=O
- Activity (PBMC [1]): Dose-dependent effect
- inhibition (PBMC [2]): Active
- Activity (PBMC [4]): Active

Compound: CC[C@H](C)[C@@H]1NC(=O)[C@H](CC(C)C)NC(=O)CC[C@@H](Cc2ccccc2)NC(=O)CC[C@@H](Cc2ccccc2)NC(=O)[C@@H]2CCCN2C(=O)[C@@H]2CCCN2C(=O)[C@H](C(C)C)NC(=O)[C@H](CC(C)C)NC(=O)[C@H]([C@@H](C)CC)NC1=O
- Activity (PBMC [7]): Toxic
- Activity (PBMC [1]): Dose-dependent effect
- inhibition (PBMC [2]): Active
- Activity (PBMC [4]): Active

Compound: CC[C@H](C)[C@@H]1NC(=O)[C@H](CC(C)C)NC(=O)CC[C@@H](Cc2ccccc2)NC(=O)[C@H](Cc2ccccc2)NC(=O)[C@@H]2CCCN2C(=O)[C@@H]2CCCN2C(=O)[C@H](C(C)C)NC(=O)[C@H](CC(C)C)NC(=O)[C@H]([C@@H](C)CC)NC1=O
- Activity (PBMC [7]): Toxic
- Activity (PBMC [1]): Dose-dependent effect
- inhibition (PBMC [2]): Active
- Activity (PBMC [4]): Active

Compound: CC[C@H](C)[C@@H]1NC(=O)[C@H](CC(C)C)NC(=O)CC[C@H](Cc2ccccc2)NC(=O)[C@H](Cc2ccccc2)NC(=O)[C@@H]2CCCN2C(=O)[C@@H]2CCCN2C(=O)[C@H](C(C)C)NC(=O)[C@H](CC(C)C)NC(=O)[C@H]([C@@H](C)CC)NC1=O
- Activity (PBMC [1]): Dose-dependent effect
- inhibition (PBMC [2]): Active
- Activity (PBMC [4]): Active

Compound: CC[C@H](C)[C@H](N)C(=O)N[C@H](C(=O)N[C@@H](CC(C)C)C(=O)N[C@H](C(=O)N1CCC[C@H]1C(=O)N1CCC[C@H]1C(=O)N[C@@H](CCC(=O)N[C@@H](Cc1ccccc1)C(=O)N[C@@H](CC(C)C)C(=O)O)Cc1ccccc1)C(C)C)[C@@H](C)CC
- Activity (PBMC [5]): inactive
- Activity (PBMC [6]): Non-Toxic
- inhibition (PBMC [2]): inactive
